Blank lines part the entries; values can stand above or below the molecule they belong to.
Columns and labels:
Rattus norvegicus [1] = test: Hypertensive activity (increase in arterial pressure to 60 mmHg)) after i.v. administration to pithed rats.
[2] = molecular target: T1, Adrenergic receptor alpha-2 (Rattus norvegicus, UniProt P22086+P19328+P22909); test: Binding affinity against Alpha-2 adrenergic receptor is the ability to inhibit the specific [3H]clonidine binding (0.4 nM) to rat isolated brain membranes by 50% was reported; 3.0*10e-8; assay type: tissue-based, Membrane
T1 sequence (P22086 whole entry): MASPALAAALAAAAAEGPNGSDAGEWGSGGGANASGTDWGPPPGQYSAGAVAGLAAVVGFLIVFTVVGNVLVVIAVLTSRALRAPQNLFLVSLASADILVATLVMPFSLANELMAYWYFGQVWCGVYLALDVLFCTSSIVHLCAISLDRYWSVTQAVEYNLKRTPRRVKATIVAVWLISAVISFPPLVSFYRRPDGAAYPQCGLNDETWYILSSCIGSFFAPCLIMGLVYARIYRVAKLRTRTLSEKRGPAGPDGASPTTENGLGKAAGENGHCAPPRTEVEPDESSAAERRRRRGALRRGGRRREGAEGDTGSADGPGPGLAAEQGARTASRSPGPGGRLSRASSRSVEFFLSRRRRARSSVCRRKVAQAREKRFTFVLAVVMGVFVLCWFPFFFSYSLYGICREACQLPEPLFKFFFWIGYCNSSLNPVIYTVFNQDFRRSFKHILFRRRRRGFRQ
T1 sequence (P19328 whole entry): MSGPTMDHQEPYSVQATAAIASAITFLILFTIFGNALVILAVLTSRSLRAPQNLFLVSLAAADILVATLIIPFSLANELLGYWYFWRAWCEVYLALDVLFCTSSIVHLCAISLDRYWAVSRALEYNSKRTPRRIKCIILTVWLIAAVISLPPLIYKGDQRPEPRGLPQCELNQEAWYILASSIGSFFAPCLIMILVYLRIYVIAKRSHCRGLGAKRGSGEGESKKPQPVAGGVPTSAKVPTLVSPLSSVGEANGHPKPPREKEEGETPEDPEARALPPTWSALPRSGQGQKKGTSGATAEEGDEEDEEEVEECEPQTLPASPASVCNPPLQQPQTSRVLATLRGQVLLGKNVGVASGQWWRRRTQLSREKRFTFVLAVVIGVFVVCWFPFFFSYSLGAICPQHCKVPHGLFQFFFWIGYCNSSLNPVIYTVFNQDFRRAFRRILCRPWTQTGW
T1 sequence (P22909 whole entry): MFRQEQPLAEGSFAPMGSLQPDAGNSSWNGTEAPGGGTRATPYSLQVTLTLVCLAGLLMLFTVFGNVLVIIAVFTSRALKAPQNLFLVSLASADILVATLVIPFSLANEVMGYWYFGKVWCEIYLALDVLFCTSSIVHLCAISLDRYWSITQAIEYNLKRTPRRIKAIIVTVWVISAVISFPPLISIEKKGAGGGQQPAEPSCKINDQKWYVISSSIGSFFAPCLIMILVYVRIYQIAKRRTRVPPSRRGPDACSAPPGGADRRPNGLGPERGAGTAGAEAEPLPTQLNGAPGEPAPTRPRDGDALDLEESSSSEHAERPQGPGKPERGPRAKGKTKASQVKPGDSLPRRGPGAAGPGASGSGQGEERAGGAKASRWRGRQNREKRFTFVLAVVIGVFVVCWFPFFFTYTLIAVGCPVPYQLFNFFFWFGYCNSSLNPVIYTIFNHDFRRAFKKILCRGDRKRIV

Rattus norvegicus [3] = test: Hypotensive activity (25% decrease in arterial pressure) after i.v. administration to anesthetized normotensive rats.
[4] = molecular target: T2, Adrenergic receptor alpha-1 (Rattus norvegicus, UniProt P15823+P23944+P43140); test: Binding affinity against alpha-1 adrenergic receptor is the ability to inhibit the specific [3H]prazosin binding (0.2 nM) to rat isolated brain membranes by 50% was reported; 1.6*10e-6; assay type: tissue-based, Membrane
T2 sequence (P15823 whole entry): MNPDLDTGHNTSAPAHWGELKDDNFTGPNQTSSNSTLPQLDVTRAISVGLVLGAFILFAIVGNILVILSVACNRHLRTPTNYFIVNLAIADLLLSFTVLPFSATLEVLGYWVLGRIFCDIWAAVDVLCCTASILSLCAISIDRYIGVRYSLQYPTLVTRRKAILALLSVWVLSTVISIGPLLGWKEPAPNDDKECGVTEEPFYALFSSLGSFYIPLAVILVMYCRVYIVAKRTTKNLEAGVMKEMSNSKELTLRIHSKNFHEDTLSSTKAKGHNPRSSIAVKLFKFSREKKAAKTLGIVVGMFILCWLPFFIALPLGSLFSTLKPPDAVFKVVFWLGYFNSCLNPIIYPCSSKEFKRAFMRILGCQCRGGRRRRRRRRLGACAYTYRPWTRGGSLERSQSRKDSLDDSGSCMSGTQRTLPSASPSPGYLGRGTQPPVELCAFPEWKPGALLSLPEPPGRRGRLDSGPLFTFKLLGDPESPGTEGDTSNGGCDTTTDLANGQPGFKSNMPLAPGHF
T2 sequence (P23944 whole entry): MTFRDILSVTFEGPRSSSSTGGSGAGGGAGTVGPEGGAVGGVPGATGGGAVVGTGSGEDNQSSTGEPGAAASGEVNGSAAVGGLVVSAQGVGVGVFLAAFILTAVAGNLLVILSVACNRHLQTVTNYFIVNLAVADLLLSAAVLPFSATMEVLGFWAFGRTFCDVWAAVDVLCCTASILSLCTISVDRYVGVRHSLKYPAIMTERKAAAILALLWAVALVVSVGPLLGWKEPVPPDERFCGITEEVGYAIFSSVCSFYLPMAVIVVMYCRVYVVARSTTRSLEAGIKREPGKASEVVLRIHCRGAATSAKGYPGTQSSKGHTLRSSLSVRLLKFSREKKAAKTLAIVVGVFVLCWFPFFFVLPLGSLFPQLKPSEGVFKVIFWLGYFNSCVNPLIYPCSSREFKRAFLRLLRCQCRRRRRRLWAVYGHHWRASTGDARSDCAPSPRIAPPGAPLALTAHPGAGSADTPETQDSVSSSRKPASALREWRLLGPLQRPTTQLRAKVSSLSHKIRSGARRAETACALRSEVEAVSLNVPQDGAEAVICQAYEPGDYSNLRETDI
T2 sequence (P43140 whole entry): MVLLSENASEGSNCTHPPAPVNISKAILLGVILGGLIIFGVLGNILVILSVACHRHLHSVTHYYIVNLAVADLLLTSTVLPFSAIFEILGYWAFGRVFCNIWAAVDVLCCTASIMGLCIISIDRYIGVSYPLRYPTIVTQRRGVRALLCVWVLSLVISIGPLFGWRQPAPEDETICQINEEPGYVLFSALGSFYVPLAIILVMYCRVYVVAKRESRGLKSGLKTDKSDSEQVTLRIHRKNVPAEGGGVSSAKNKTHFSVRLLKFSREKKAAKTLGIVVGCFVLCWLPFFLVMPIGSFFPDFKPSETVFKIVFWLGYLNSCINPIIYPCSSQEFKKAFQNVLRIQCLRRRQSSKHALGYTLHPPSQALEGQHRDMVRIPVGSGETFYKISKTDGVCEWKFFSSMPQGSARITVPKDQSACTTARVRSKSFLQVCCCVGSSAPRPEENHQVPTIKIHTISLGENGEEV
Procedure, shortened: (§1)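 Brain membranes were prepared from male Wistar rats (200–250 g, cerebellum removed) in ice-cold 50 mmol/L Tris-HCl, pH 7.7, with two 50000g spins, and used at 1 mg/mL protein (Lowry). […] Bound label was collected by vacuum filtration and counted. IC50 came from log probit analysis.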

[5] = molecular target: T2, Adrenergic receptor alpha-1; test: Binding affinity against alpha-1 adrenergic receptor is the ability to inhibit the specific [3H]prazosin binding (0.2 nM) to rat isolated brain membranes by 50% was reported; 6.5*10e-5; parameters: species or system Membrane
[6] = molecular target: T1, Adrenergic receptor alpha-2; test: Binding affinity against Alpha-2 adrenergic receptor is the ability to inhibit the specific [3H]-clonidine binding (0.4 nM) to rat isolated brain membranes by 50% was reported; 1*10e-6; assay type: tissue-based, Membrane
Procedure, shortened: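 Whole rat brain (minus cerebellum) from male Wistar rats (200–250 g), homogenized in ice-cold 50 mM Tris-HCl pH 7.7 and washed twice at 50000g. […] Bound ligand was collected by rapid filtration and counted. IC50 was derived by log-probit analysis.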

[7] = molecular target: T1, Adrenergic receptor alpha-2; test: Binding affinity against Alpha-2 adrenergic receptor is the ability to inhibit the specific [3H]clonidine binding (0.4 nM) to rat isolated brain membranes by 50% was reported; 2.5*10e-9; assay type: tissue-based, Membrane
[8] = molecular target: T2, Adrenergic receptor alpha-1; test: Binding affinity against alpha-1 adrenergic receptor is the ability to inhibit the specific [3H]prazosin binding (0.2 nM) to rat isolated brain membranes by 50% was reported; 6.6*10e-7; assay type: tissue-based, Membrane
Procedure, shortened: as §1

[9] = molecular target: T1, Adrenergic receptor alpha-2; test: Antagonist activity against B-HT 933-induced alpha-2-adrenoceptor-mediated vasoconstriction in pithed normotensive rats; assay type: functional
[10] = molecular target: T1, Adrenergic receptor alpha-2; test: Inhibition of specific [3H]-clonidine binding (0.4 nM) to rat brain membranes alpha-2 adrenoceptor; 2.8*10e-7; assay type: cell membranes, Membrane
[11] = molecular target: Adrenergic receptor alpha-2 (Homo sapiens) (UniProt P08913+P18825+P18089); conditions: Oryctolagus cuniculus
[12] = molecular target: T1, Adrenergic receptor alpha-2; test: Inhibition of specific [3H]clonidine binding (0.4 nM) to rat brain membranes alpha2 adrenoceptor; assay type: cell membranes, Membrane

IC50 [2]: 30 nM
IC50 [4]: 1600 nM
Structure (SMILES): c1ccc2c(c1)CCCC2C1=NCCN1 (stereo unspecified) [TETRAHYDROZOLINE]
pC60 (Rattus norvegicus [1]): 0.9 uM kg-1
pC25 (Rattus norvegicus [3]): -0.16 uM kg-1

pA2 [9]: 5.82
IC50 [10]: 280 nM
pC30 [11]: 6.15
Structure (SMILES): c1ccc(CC2=NCCN2)cc1 [TOLAZOLINE]

More lines, now with the values behind:

Structure (SMILES): Cn1cc2c(NC3=NCCN3)cccc2n1 [INDANIDINE]
pC60 (Rattus norvegicus [1]): -0.24 uM kg-1
IC50 [5]: 65000 nM
IC50 [6]: 1000 nM

Structure (SMILES): CC(Oc1c(Cl)cccc1Cl)C1=NCCN1 (stereo unspecified) [LOFEXIDINE]
pC60 (Rattus norvegicus [1]): 1.99 uM kg-1
pC25 (Rattus norvegicus [3]): 2.09 uM kg-1
IC50 [7]: 2.5 nM
IC50 [8]: 660 nM

Structure (SMILES): c1ccc2c(c1)OCC(CN1CCCCC1)O2 (stereo unspecified) [PIPEROXAN]
pA2 [9]: 6.23
IC50 [12]: 140 nM
